ChEMBL document CHEMBL1148326, “Chemometric studies on the bactericidal activity of quinolones via an extended VolSurf approach” (2004)

Experiments:
Assay type in all cases: functional
[1] = system: Staphylococcus aureus; test: Antibacterial activity was evaluated against Staphylococcus aureus
How it was run: (§1)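 MIC against aerobic bacteria, measured at Bayer AG, by standard agar dilution or broth microdilution per NCCLS M7-A5 guidelines. MIC taken as lowest concentration visibly inhibiting growth after in vitro incubation, read when untreated culture growth becomes visible; expressed as log 1/C.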

[2] = system: Pseudomonas aeruginosa; test: Antibacterial activity was evaluated against Pseudomonas aeruginosa; how it was run: as §1
[3] = system: Escherichia coli; test: Antibacterial activity was evaluated against Escherichia coli; how it was run: as §1
[4] = system: Enterococcus faecalis; test: Antibacterial activity evaluated against Enterococcus faecalis; how it was run: as §1

SMILES	Log 1/C [1]	Log 1/C [2]	Log 1/C [3]	Log 1/C [4]
CN1CCC[C@@H]2CN(c3c(F)cc4c(=O)c(C(=O)O)cn(C5CC5)c4c3Cl)C[C@@H]21	6.83	5.32	7.15	6.23
O=C(O)c1cn(C2CC2)c2c(Cl)c(N3C[C@@H]4CCCN[C@@H]4C3)c(F)cc2c1=O	7.75	6.25	8.05	7.16
CC1=C(C)n2cc(C(=O)O)c(=O)c3c(F)c(F)c(N4CCN(C5CC5)CC4)c(c32)O1	4.42	3.51	4.12	4.12
O=C(O)c1c(=O)c2cc(F)c(N3C[C@@H]4CCCN[C@@H]4C3)c3c2n2c(csc12)CS3	6.86	5.63	7.16	6.54
O=C(O)c1cn(C(CF)CF)c2cc(N3C[C@@H]4CCCN[C@@H]4C3)c(F)cc2c1=O	5.01	4.11	5.61	5.01
CN1CCN(c2c(F)cc3c(=O)c(C(=O)O)cn(CF)c3c2F)CC1	5.85	5.85	7.07	5.55
O=C(O)c1cn(C2CC2)c2cc(N3CCN(C(CO)(CO)CO)CC3)c(F)cc2c1=O	4.74	3.53	5.34	4.13
O=C(O)c1cn2c3c(c(N4CCN(C5CC5)CC4)c(F)cc3c1=O)OC1=C2CCC1	4.75	3.54	4.15	4.75
COc1c(N2CC3=C(CN(C)CC3)C2)c(F)cc2c(=O)c(C(=O)O)cn(C3CC3)c12	6.84	5.32	6.84	6.52
C[C@H]1COc2c(N3C[C@H]4CCCN[C@H]4C3)c(F)cc3c(=O)c(C(=O)O)cn1c23	5.89	5.29	6.19	5.89
CN1CCN(c2cc3c(c(Cl)c2F)c(=O)c(C(=O)O)cn3C2CC2)CC1	6.48	5.28	7.1	5.88
CC(C)(C)N1CCN(c2cc3c(cc2F)c(=O)c(C(=O)O)cn3C2CC2)CC1	6.19	5.29	7.1	5.89
O=C(O)c1cn(C2CC2)c2c(F)c(N3C[C@@H]4CCCN[C@@H]4C3)c(F)cc2c1=O	7.44	6.23	8.02	6.84
O=C(O)c1cn(C2CCOCC2)c2cc(N3CCNCC3)c(F)cc2c1=O	4.07	3.47	3.77	4.07
C=CCN1CCN(c2cc3c(cc2F)c(=O)c(C(=O)O)cn3C2CC2)CC1	6.21	5.31	6.82	5.61
O=C(O)c1cn(C2CC2)c2cc(N3C(=O)C=CC3=O)c(F)cc2c1=O	3.43	3.43	3.43	3.43
O=C(O)c1cn(C2CC2)c2cc(N3CCN(c4ncccn4)CC3)c(F)cc2c1=O	5.01	3.5	4.41	4.71
CSc1cc2c(=O)c(C(=O)O)cn(C3CC3)c2c(SC)c1SC	4.96	3.46	4.36	3.76
O=C(O)c1cn(C2CC2)c2cc(N3C[C@H]4CCCN[C@H]4C3)c(F)cc2c1=O	6.21	5.61	6.82	5.91
O=C(O)c1cn(C2CC2)c2cc(N3CCN(C4CC4)CC3)c(F)cc2c1=O	6.17	4.67	7.08	5.57
CO/N=C/Cn1cc(C(=O)O)c(=O)c2cc(F)c(N3CCN(C)CC3)c(F)c21	4.39	4.39	5.29	3.49
O=C(O)c1cn(C2CC2)c2c(Cl)c(N3C[C@H]4CCCN[C@H]4C3)c(F)cc2c1=O	6.85	5.65	7.47	6.85
CN1CCC[C@H]2CN(c3c(F)cc4c(=O)c(C(=O)O)cn(C5CC5)c4c3Cl)C[C@H]21	7.13	5.62	7.45	6.84
C#Cc1c(N2C[C@@H]3CCCN[C@@H]3C2)c(F)cc2c(=O)c(C(=O)O)cn(C3CC3)c12	7.7	5.9	7.7	7.7

SMILES	Log 1/C [1]	Log 1/C [2]	Log 1/C [3]	Log 1/C [4]
O=C(O)c1cn(C2CC2)c2c([N+](=O)[O-])c(N3CCOCC3)c(F)cc2c1=O	5.58	3.77	5.58	4.67
CN1Cc2csc3c(C(=O)O)c(=O)c4cc(F)c(N5CCNCC5)c1c4n23	6.81	5.89	7.11	6.49
O=C(O)c1cn(C2C[C@@H]2F)c2c(Cl)c(N3C[C@H]4CCCN[C@H]4C3)ccc2c1=O (some centres not stated)	6.51	5.61	7.13	6.51
CN1CCN(c2c(F)cc3c(=O)c(C(=O)O)cn4c3c2OC(C(C)(C)C)=C4)CC1	3.84	3.53	4.44	4.14
O=C(O)c1cn(C2CC2)c2c(F)c(N3Cc4cccnc4C3)c(F)cc2c1=O	7.44	5.02	6.53	7.73
CC(C)(C)n1cc(C(=O)O)c(=O)c2cc(F)c(N3CCNCC3)cc21	6.44	6.14	7.06	6.44
C[C@H]1COc2c(N3C[C@@H]4CCCN[C@@H]4C3)c(F)cc3c(=O)c(C(=O)O)cn1c23	6.19	5.59	6.8	6.19
O=C(O)c1cn(C2CC2)c2cc(N3CCN(c4ccncc4)CC3)c(F)cc2c1=O	5.61	3.5	5.91	4.71
CC(=O)N1CCC[C@H]2CN(c3c(F)cc4c(=O)c(C(=O)O)cn(C5CC5)c4c3Cl)C[C@H]21	5.95	3.84	5.35	5.65
O=C(O)c1cn(C2CC2)c2cc(N3C[C@@H]4CCCN[C@@H]4C3)c(F)cc2c1=O	7.12	5.92	7.12	6.21
O=C(O)c1cn(C2CC2)c2c(Cl)c(N3CCCCC3)c(F)cc2c1=O	7.42	5.26	6.46	6.79
O=C(O)c1cn(C2CC2)c2c(F)c(N3C[C@H]4CCCN[C@H]4C3)c(F)cc2c1=O	6.84	5.63	7.45	6.53
O=C(O)c1cn(C2CC2)c2c(F)c(N3C[C@@H]4OCCN[C@@H]4C3)c(F)c(Br)c2c1=O	6.27	4.47	6.58	5.37
O=C(O)c1cn2c3c(c(N4CCNCC4)c(F)cc3c1=O)OC=C2COCc1ccccc1	4.15	3.55	3.55	4.15
O=C(O)c1cn(C2CC2)c2c(F)c(N3C4CCC3CC4)c(F)cc2c1=O	5.86	4.35	5.86	5.26
O=C(O)c1cn(-c2ccc(F)cc2F)c2nc(N3C[C@@H]4CCCN[C@@H]4C3)c(F)cc2c1=O	6.59	5.09	7.5	6
C#CCN1CCN(c2c(F)cc3c(=O)c(C(=O)O)cn(C4CC4)c3c2Cl)CC1	6.21	5.01	6.83	5.61
CN1CCN(c2nc3c(cc2Cl)c(=O)c(C(=O)O)cn3C2CC2)CC1	4.96	4.96	6.77	4.35
CC1CN(c2c(F)cc3c(=O)c(C(=O)O)cn(C4CC4)c3c2Cl)CC(C)N1 (configuration not stated)	6.54	5.63	7.16	5.93
N[C@@]12C=CC=CC1CN(c1c(F)cc3c(=O)c(C(=O)O)cn([C@@H]4C[C@@H]4F)c3c1Cl)C2 (some centres not stated)	8.06	6.56	8.06	7.16
CCOc1c(F)cc2c(=O)c(C(=O)O)cn(C(C)(C)CF)c2c1Cl	4.95	3.45	4.35	4.05
CO/N=C/Cn1cc(C(=O)O)c(=O)c2cc(F)c(N3C[C@@H]4CCCN(C)[C@@H]4C3)c(F)c21	5.62	4.42	5.62	4.42
CNn1cc(C(=O)O)c(=O)c2cc(F)c(N3CCN(C)CC3)cc21 [AMIFLOXACIN]	5.52	5.83	6.75	4.92
O=C(O)c1cn(C2CC2)c2cc(N3CCNCC3)c(F)cc2c1=O [CIPROFLOXACIN]	6.16	6.77	7.66	6.16
